Activity calls are given as the source filed them. No cut-off for these calls is given here.
Tests used:
L1210 = experiment: Growth inhibition of mouse L1210 cells after 72 hrs by MTT assay; type: functional, cell-based; details: L1210, 72 h
Human respirovirus 3 = experiment: Antiviral activity against parainfluenza 3 virus in Vero cells assessed as reduction of virus plaque formation after 7 days; type: functional, organism-based; details: Human respirovirus 3, Vero, 168 h
Punta Toro virus = experiment: Antiviral activity against Punta Toro virus in Vero cells assessed as reduction of virus plaque formation after 7 days; type: functional, organism-based; details: 168 h
Coxsackievirus B4 = experiment: Antiviral activity against coxsackie B4 virus in HeLa cells assessed as reduction of virus plaque formation after 7 days; type: functional, organism-based; details: Enterovirus B, 168 h
CCRF-CEM = experiment: Growth inhibition of human CEM cells after 72 hrs by MTT assay; type: functional, cell-based
Sindbis virus = experiment: Antiviral activity against sindbis virus in Vero cells assessed as reduction of virus plaque formation after 7 days; type: functional, organism-based; details: 168 h
Human alphaherpesvirus 3 [1] = experiment: Antiviral activity against thymidine kinase deficient Varicella-Zoster virus 07/1 assessed as reduction of plaque formation; type: functional, organism-based; details: Human alphaherpesvirus 3, 07/1
Outline: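 Plaque reduction assay in HEL cells against TK+ (OKA) and TK- (07/1) VZV strains; virus input 100 PFU; EC50 as concentration giving 50% plaque reduction.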

[2] = Cytotoxicity against HEL cells assessed as cell growth after 7 days; type: cell-based; details: human
HeLa = experiment: Growth inhibition of HeLa cells after 72 hrs by MTT assay; type: functional, cell-based; details: Homo sapiens
Outline: (§1)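 Tumor lines grown as monolayers in DMEM with 10% FBS, 2 mM L-glutamine and penicillin. Freshly diluted compounds added, solvent tested at matching concentrations; after 72 h growth measured by MTT. IC50 obtained by linear regression of concentrations bracketing 50% growth; mean of three separate experiments.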

HEp-2 = experiment: Growth inhibition of Hep2 cells after 72 hrs by MTT assay; type: functional, cell-based; details: Homo sapiens, HEp-2, 72 h; outline: as §1
MCF7 = experiment: Growth inhibition of MCF7 cells after 72 hrs by MTT assay; type: functional, cell-based; details: Homo sapiens, MCF7, 72 h; outline: as §1
Human betaherpesvirus 5 [3] = experiment: Antiviral activity against human cytomegalovirus Davis in HEL cells assessed as reduction of plaque formation after 7days; type: functional, organism-based; details: Human betaherpesvirus 5, Davis, 168 h
Outline: (§2)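 Confluent HEL fibroblasts infected with HCMV (Davis or AD-169) at 100 PFU per well; after 2 h adsorption, residual virus removed and medium with serial compound concentrations added (duplicate wells). Incubated 7 days; EC50 taken as concentration reducing plaque formation by 50%.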

[4] = Growth inhibition of human Molt4/C8 cells after 72 hrs by MTT assay; type: functional, cell-based; details: MOLT-4, 72 h
[5] = tested on: Mammalian orthoreovirus 1; experiment: Antiviral activity against reovirus1 virus in Vero cells assessed as reduction of virus plaque formation after 7 days; type: functional, organism-based; details: Mammalian orthoreovirus 1, Vero, 168 h
Human betaherpesvirus 5 [6] = experiment: Antiviral activity against human cytomegalovirus AD169 in HEL cells assessed as reduction of plaque formation after 7 days; type: functional, organism-based; details: Human betaherpesvirus 5, AD169, HEL, 168 h; outline: as §2
MIA PaCa-2 = experiment: Growth inhibition of MiaPaCa2 cells after 72 hrs by MTT assay; type: functional, cell-based; details: Homo sapiens, MIA PaCa-2, 72 h; outline: as §1
[7] = Cytotoxicity against HEL cells assessed as cell morphology after 7 days; type: cell-based; details: human
Outline: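 Uninfected confluent HEL cultures exposed to compounds; MCC recorded as lowest concentration producing a microscopically detectable alteration of normal cell morphology at day 7.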

Human alphaherpesvirus 3 [8] = experiment: Antiviral activity against thymidine kinase expressing Varicella-Zoster virus OKA assessed as reduction of plaque formation; type: functional, organism-based; details: Human alphaherpesvirus 3, OKA
SW-620 = experiment: Growth inhibition of SW620 cells after 72 hrs by MTT assay; type: functional, cell-based; details: Homo sapiens, SW-620, 72 h; outline: as §1
WI-38 = experiment: Growth inhibition of human WI38 fibroblasts at 0.1 uM after 72 hrs by MTT assay; type: functional, cell-based

Row | SMILES | IC50 (L1210) [µM] | EC50 (Human respirovirus 3) [µM] | EC50 (Punta Toro virus) [µM] | EC50 (Coxsackievirus B4) [µM] | IC50 (CCRF-CEM) [µM] | EC50 (Sindbis virus) [µM] | EC50 (Human alphaherpesvirus 3 [1]) [µM] | IC50 (HeLa) [µM] | IC50 (MCF7) [µM] | EC50 (Human betaherpesvirus 5 [3]) [µM] | EC50 [5] [µM] | EC50 (Human betaherpesvirus 5 [6]) [µM] | IC50 (MIA PaCa-2) [µM] | EC50 (Human alphaherpesvirus 3 [8]) [µM] | IC50 (SW-620) [µM] | CC50 at 168 h [2] [µM] | IC50 (HEp-2) [µM] | IC50 [4] [µM] | MCC at 168 h [7] [µM] | Activity (WI-38)
1 | CC(O)(Cc1cc(O)nc(O)n1)C(F)(F)F (centres undefined) | > 500 | > 200 | > 200 | > 200 | > 500 | > 200 | > 100 | > 100 | > 100 | > 100 | > 200 | > 100 | > 100 | > 100 | > 100 | > 100 | > 100 | > 500 | > 100 | –
2 | COc1nc(C)c(Br)c(OC)n1 | > 200 | > 200 | > 200 | > 200 | > 200 | > 200 | 88 | > 100 | > 100 | > 100 | > 200 | > 100 | > 100 | > 100 | > 100 | 18 | > 100 | > 200 | ≥ 100 | –
3 | COc1cc(CC(C)(O)Cc2ccccc2F)nc(OC)n1 (centres undefined) | > 200 | > 130 | > 130 | > 200 | 156 | > 130 | > 100 | > 200 | > 200 | > 100 | > 130 | > 100 | > 200 | > 100 | > 200 | > 100 | > 200 | 79 | ≥ 100 | –

The next lines start with results.

Row | IC50 (L1210) [µM] | EC50 (Human respirovirus 3) [µM] | EC50 (Punta Toro virus) [µM] | EC50 (Coxsackievirus B4) [µM] | IC50 (CCRF-CEM) [µM] | EC50 (Sindbis virus) [µM] | EC50 (Human alphaherpesvirus 3 [1]) [µM] | IC50 (HeLa) [µM] | IC50 (MCF7) [µM] | EC50 (Human betaherpesvirus 5 [3]) [µM] | EC50 [5] [µM] | EC50 (Human betaherpesvirus 5 [6]) [µM] | IC50 (MIA PaCa-2) [µM] | EC50 (Human alphaherpesvirus 3 [8]) [µM] | IC50 (SW-620) [µM] | SMILES | CC50 at 168 h [2] [µM] | IC50 (HEp-2) [µM] | IC50 [4] [µM] | MCC at 168 h [7] [µM] | Activity (WI-38)
4 | > 200 | > 200 | > 200 | 24 | 192 | 200 | > 20 | > 100 | ≥ 100 | 38 | > 200 | > 100 | > 100 | > 100 | ≥ 100 | COc1cc(/C=C(/O)c2ccc(F)cc2)nc(OC)n1 | > 100 | > 100 | > 200 | > 100 | –
5 | 38 | > 8 | > 8 | > 40 | 28 | > 8 | > 100 | 18 | 8 | > 100 | > 8 | > 100 | 2 | > 100 | 1 | COc1nc(CBr)c(Br)c(OC)n1 | 38.7 | 7 | 97 | > 100 | inactive
6 | > 200 | > 200 | > 200 | > 200 | > 200 | > 200 | > 100 | > 200 | > 200 | > 100 | > 200 | > 100 | > 200 | > 100 | > 200 | CC(=O)OC(C)(CF)Cc1cc(O)nc(O)n1 (centres undefined) | > 100 | > 200 | > 200 | > 100 | –
7 | 195 | > 200 | > 200 | > 40 | 136 | > 200 | 45 | 35 | 38 | 20 | > 200 | 45 | 65 | 80 | ≥ 100 | COc1nc(CC(C)(O)c2ccc(F)cc2)c(C)c(OC)n1 (centres undefined) | > 100 | 43 | 144 | > 100 | –

Source: ChEMBL document CHEMBL1145384, “Novel C-6 fluorinated acyclic side chain pyrimidine derivatives: synthesis, (1)H and (13)C NMR conformational studies, and antiviral and cytostatic evaluations” (J Med Chem, 2007)
